Experimental data as given in ChEMBL document CHEMBL5724801, “EUbOPEN Chemogenomics Library - Multiplex” (2024).
“And” between values parts separate entries of the source, which are not always exact repeats. Identical values can stand only once.

Tested on: U2OS
Assay: Multiplex assay against U2OS
Type: toxicity, cell-based
Conditions: human
Outline: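 Cells stained live at seeding with Hoechst33342, BioTracker Green Microtubule Cytoskeleton Dye, MitoTracker Red and Annexin V Alexa Fluor 680 were imaged on a CQ1 microscope at 37°C and 5% CO2 after compound addition. Their classification by CellPathfinder machine-learning gating ran from Hoechst high-intensity objects versus normal cells, to healthy, pyknosed or fragmented nuclei among normal cells, to mitotic or apoptotic among pyknosed cells. Tubulin, mitochondrial-mass and membrane-permeability phenotypes are per cents of healthy-nucleus cells.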

[1] = 12 h, 1 µM, compound concentration 1 uM
[2] = 12 h, 10 µM, compound concentration 10 uM
[3] = 24 h, 1 µM, compound concentration 1 uM
[4] = 24 h, 10 µM, compound concentration 10 uM
[5] = 48 h, 1 µM, compound concentration 1 uM
[6] = 48 h, 10 µM, compound concentration 10 uM

SMILES: COC(=O)C1=C(C)NC(C)=C(C(=O)OC(C)C)C1c1cccc2nonc12 (configuration not stated) [ISRADIPINE]
- Population Apoptotic (%) [1]: 29.03% and 12.5%
- Population Fragmented Nuclei (%) [1]: 2.02% and 3.01%
- Population Healthy Nuclei (%) [1]: 89.02% and 84.96%
- Population Hoechst High Intensity Objects (%) [1]: 0%
- Population Membrane Permeable-Phenotype (%) [1]: 0.97% and 0.88%
- Population Mitochondria Different-Phenotype (%) [1]: 0% and 5.31%
- Population Mitotic Cells (%) [1]: 70.97% and 87.5%
- Population Normal (%) [1]: 100%
- Population Pyknosed Nuclei (%) [1]: 8.96% and 12.03%
- Population Tubulin-Different-Phenotype (%) [1]: 0.97% and 0.88%
- Total Cell Count [1]: 346 and 133
- Population Apoptotic (%) [2]: 38.64% and 25.81%
- Population Healthy Nuclei (%) [2]: 87.43% and 71.74%
- Population Hoechst High Intensity Objects (%) [2]: 0% and 13.21%
- Population Membrane Permeable-Phenotype (%) [2]: 2.14% and 3.64%
- Population Mitochondria Different-Phenotype (%) [2]: 0% and 13.33%
- Population Mitotic Cells (%) [2]: 61.36% and 74.19%
- Population Normal (%) [2]: 100% and 86.79%
- Population Pyknosed Nuclei (%) [2]: 11.76% and 13.48%
- Population Tubulin-Different-Phenotype (%) [2]: 3.67% and 1.21%
- Total Cell Count [2]: 374 and 265
- Population Apoptotic (%) [3]: 48.48% and 31.25%
- Population Fragmented Nuclei (%) [3]: 1.75% and 1.23%
- Population Healthy Nuclei (%) [3]: 91.03% and 88.89%
- Population Hoechst High Intensity Objects (%) [3]: 0%
- Population Membrane Permeable-Phenotype (%) [3]: 0.24% and 2.78%
- Population Mitochondria Different-Phenotype (%) [3]: 0.24% and 4.86%
- Population Mitotic Cells (%) [3]: 51.52% and 68.75%
- Population Normal (%) [3]: 100%
- Population Pyknosed Nuclei (%) [3]: 7.22% and 9.88%
- Population Tubulin-Different-Phenotype (%) [3]: 0.72% and 0%
- Total Cell Count [3]: 457 and 162
- Population Apoptotic (%) [4]: 37.5% and 20.93%
- Population Healthy Nuclei (%) [4]: 84.47% and 69.69%
- Population Hoechst High Intensity Objects (%) [4]: 0% and 13.61%
- Population Membrane Permeable-Phenotype (%) [4]: 0.69% and 3.95%
- Population Mitotic Cells (%) [4]: 62.5% and 79.07%
- Population Normal (%) [4]: 100% and 86.39%
- Population Pyknosed Nuclei (%) [4]: 12.43% and 16.93%
- Population Tubulin-Different-Phenotype (%) [4]: 3.22% and 0%
- Total Cell Count [4]: 515 and 294
- Population Apoptotic (%) [5]: 41.54% and 54.55%
- Population Fragmented Nuclei (%) [5]: 2.53% and 3.11%
- Population Healthy Nuclei (%) [5]: 89.63% and 84.05%
- Population Hoechst High Intensity Objects (%) [5]: 0%
- Population Membrane Permeable-Phenotype (%) [5]: 1.35% and 1.39%
- Population Mitochondria Different-Phenotype (%) [5]: 0.27% and 4.17%
- Population Mitotic Cells (%) [5]: 58.46% and 45.45%
- Population Normal (%) [5]: 100%
- Population Pyknosed Nuclei (%) [5]: 7.84% and 12.84%
- Population Tubulin-Different-Phenotype (%) [5]: 1.35% and 0%
- Population Apoptotic (%) [6]: 50.83% and 53.45%
- Population Fragmented Nuclei (%) [6]: 3.44% and 6.67%
- Population Healthy Nuclei (%) [6]: 82.35% and 75.76%
- Population Hoechst High Intensity Objects (%) [6]: 0% and 9.34%
- Population Membrane Permeable-Phenotype (%) [6]: 1.58% and 4.4%
- Population Mitochondria Different-Phenotype (%) [6]: 0.14% and 6.4%
- Population Mitotic Cells (%) [6]: 49.17% and 46.55%
- Population Normal (%) [6]: 100% and 90.66%
- Population Pyknosed Nuclei (%) [6]: 14.22% and 17.58%
- Population Tubulin-Different-Phenotype (%) [6]: 2.73% and 2.8%
- Total Cell Count [6]: 844 and 364

SMILES: O=C(O)CCC/C=C\CC1C(O)CC(O)C1/C=C/C(O)COc1cccc(Cl)c1 (configuration not stated) [CLOPROSTENOL]
- Population Apoptotic (%) [1]: 77% and 75%
- Population Fragmented Nuclei (%) [1]: 30% and 11%
- Population Healthy Nuclei (%) [1]: 60% and 82%
- Population Hoechst High Intensity Objects (%) [1]: 3% and 0%
- Population Membrane Permeable-Phenotype (%) [1]: 2% and 6%
- Population Mitochondria Different-Phenotype (%) [1]: 0% and 3%
- Population Mitotic Cells (%) [1]: 22% and 25%
- Population Normal (%) [1]: 96% and 100%
- Population Pyknosed Nuclei (%) [1]: 9% and 6%
- Population Tubulin-Different-Phenotype (%) [1]: 1% and 2%
- Total Cell Count [1]: 201 and 129
- Population Apoptotic (%) [2]: 92% and 45%
- Population Healthy Nuclei (%) [2]: 60% and 81%
- Population Hoechst High Intensity Objects (%) [2]: 2% and 0%
- Population Membrane Permeable-Phenotype (%) [2]: 8% and 9%
- Population Mitochondria Different-Phenotype (%) [2]: 1% and 6%
- Population Normal (%) [2]: 97% and 100%
- Population Pyknosed Nuclei (%) [2]: 10% and 8%
- Population Tubulin-Different-Phenotype (%) [2]: 3%
- Total Cell Count [2]: 272 and 131
- Population Apoptotic (%) [3]: 81% and 75%
- Population Fragmented Nuclei (%) [3]: 24% and 15%
- Population Healthy Nuclei (%) [3]: 63% and 77%
- Population Hoechst High Intensity Objects (%) [3]: 1% and 0%
- Population Membrane Permeable-Phenotype (%) [3]: 4% and 6%
- Population Mitochondria Different-Phenotype (%) [3]: 2%
- Population Mitotic Cells (%) [3]: 18% and 25%
- Population Normal (%) [3]: 98% and 100%
- Population Pyknosed Nuclei (%) [3]: 11% and 7%
- Population Tubulin-Different-Phenotype (%) [3]: 2% and 4%
- Total Cell Count [3]: 237 and 157
- Population Apoptotic (%) [4]: 90% and 70%
- Population Fragmented Nuclei (%) [4]: 23% and 11%
- Population Healthy Nuclei (%) [4]: 66% and 82%
- Population Hoechst High Intensity Objects (%) [4]: 2% and 0%
- Population Membrane Permeable-Phenotype (%) [4]: 7% and 11%
- Population Mitochondria Different-Phenotype (%) [4]: 2% and 4%
- Population Mitotic Cells (%) [4]: 10% and 30%
- Population Normal (%) [4]: 97% and 100%
- Population Pyknosed Nuclei (%) [4]: 10% and 5%
- Population Tubulin-Different-Phenotype (%) [4]: 3% and 4%
- Total Cell Count [4]: 306 and 177
- Population Apoptotic (%) [5]: 89% and 81%
- Population Fragmented Nuclei (%) [5]: 20% and 11%
- Population Healthy Nuclei (%) [5]: 70% and 81%
- Population Hoechst High Intensity Objects (%) [5]: 1% and 0%
- Population Membrane Permeable-Phenotype (%) [5]: 2% and 6%
- Population Mitochondria Different-Phenotype (%) [5]: 1% and 3%
- Population Mitotic Cells (%) [5]: 10% and 18%
- Population Normal (%) [5]: 98% and 99%
- Population Pyknosed Nuclei (%) [5]: 8% and 7%
- Population Tubulin-Different-Phenotype (%) [5]: 0% and 2%
- Total Cell Count [5]: 344 and 229
- Population Apoptotic (%) [6]: 91% and 84%
- Population Fragmented Nuclei (%) [6]: 18% and 12%
- Population Healthy Nuclei (%) [6]: 67% and 82%
- Population Hoechst High Intensity Objects (%) [6]: 3% and 2%
- Population Membrane Permeable-Phenotype (%) [6]: 6% and 10%
- Population Mitochondria Different-Phenotype (%) [6]: 1% and 2%
- Population Mitotic Cells (%) [6]: 8% and 15%
- Population Normal (%) [6]: 96% and 97%
- Population Pyknosed Nuclei (%) [6]: 14% and 5%
- Population Tubulin-Different-Phenotype (%) [6]: 4%
- Total Cell Count [6]: 396 and 246

SMILES: CC(C)(C)c1cc(C(C)(C)C)c(NC(=O)c2c[nH]c3ccccc3c2=O)cc1O [IVACAFTOR]
- Population Apoptotic (%) [1]: 36.36% and 31.58%
- Population Fragmented Nuclei (%) [1]: 1.43% and 1.95%
- Population Healthy Nuclei (%) [1]: 92.26% and 85.71%
- Population Hoechst High Intensity Objects (%) [1]: 0%
- Population Membrane Permeable-Phenotype (%) [1]: 0.62% and 0.76%
- Population Mitochondria Different-Phenotype (%) [1]: 0% and 7.58%
- Population Mitotic Cells (%) [1]: 63.64% and 68.42%
- Population Normal (%) [1]: 100%
- Population Pyknosed Nuclei (%) [1]: 6.3% and 12.34%
- Population Tubulin-Different-Phenotype (%) [1]: 0.62% and 0%
- Total Cell Count [1]: 349 and 154
- Population Apoptotic (%) [2]: 44.16% and 30.95%
- Population Fragmented Nuclei (%) [2]: 2.96% and 8.38%
- Population Healthy Nuclei (%) [2]: 74.26% and 66.47%
- Population Hoechst High Intensity Objects (%) [2]: 0%
- Population Membrane Permeable-Phenotype (%) [2]: 3.59% and 13.51%
- Population Mitotic Cells (%) [2]: 55.84% and 69.05%
- Population Normal (%) [2]: 100%
- Population Pyknosed Nuclei (%) [2]: 22.78% and 25.15%
- Population Tubulin-Different-Phenotype (%) [2]: 10.76% and 1.8%
- Total Cell Count [2]: 338 and 167
- Population Apoptotic (%) [3]: 22.95% and 40%
- Population Fragmented Nuclei (%) [3]: 1.83% and 3.23%
- Population Healthy Nuclei (%) [3]: 85.77% and 86.02%
- Population Hoechst High Intensity Objects (%) [3]: 0%
- Population Membrane Permeable-Phenotype (%) [3]: 0.24% and 1.88%
- Population Mitochondria Different-Phenotype (%) [3]: 0% and 6.88%
- Population Mitotic Cells (%) [3]: 77.05% and 60%
- Population Normal (%) [3]: 100%
- Population Pyknosed Nuclei (%) [3]: 12.4% and 10.75%
- Population Tubulin-Different-Phenotype (%) [3]: 0.71% and 0%
- Total Cell Count [3]: 492 and 186
- Population Apoptotic (%) [4]: 51.81% and 29.41%
- Population Fragmented Nuclei (%) [4]: 3.33% and 6.94%
- Population Healthy Nuclei (%) [4]: 75.38% and 63.58%
- Population Hoechst High Intensity Objects (%) [4]: 0%
- Population Mitotic Cells (%) [4]: 48.19% and 70.59%
- Population Normal (%) [4]: 100%
- Population Pyknosed Nuclei (%) [4]: 21.28% and 29.48%
- Population Tubulin-Different-Phenotype (%) [4]: 8.84% and 7.27%
- Total Cell Count [4]: 390 and 173
- Population Apoptotic (%) [5]: 47.3% and 42.86%
- Population Fragmented Nuclei (%) [5]: 2.51% and 4.1%
- Population Healthy Nuclei (%) [5]: 89.07% and 81.57%
- Population Hoechst High Intensity Objects (%) [5]: 0%
- Population Membrane Permeable-Phenotype (%) [5]: 0.13% and 0.84%
- Population Mitochondria Different-Phenotype (%) [5]: 0% and 5.86%
- Population Mitotic Cells (%) [5]: 52.7% and 57.14%
- Population Normal (%) [5]: 100%
- Population Pyknosed Nuclei (%) [5]: 8.43% and 14.33%
- Population Tubulin-Different-Phenotype (%) [5]: 0.64% and 1.67%
- Total Cell Count [5]: 878 and 293
- Population Apoptotic (%) [6]: 55% and 62.65%
- Population Healthy Nuclei (%) [6]: 75.09% and 44.95%
- Population Hoechst High Intensity Objects (%) [6]: 0% and 0.5%
- Population Membrane Permeable-Phenotype (%) [6]: 2.72% and 10.11%
- Population Mitotic Cells (%) [6]: 45% and 37.35%
- Population Normal (%) [6]: 100% and 99.5%
- Population Pyknosed Nuclei (%) [6]: 22.3% and 41.92%
- Population Tubulin-Different-Phenotype (%) [6]: 11.88% and 16.85%
- Total Cell Count [6]: 538 and 199
